The sample as a whole holds a higher share of hits than the screen did.
Pyk2 oligo antag – Pyk2 (human) oligomerization antagonism; z-score (the deposit names both 25 µM and 10 µM); AID 1347419; hit rate 0.83% among 99,000; Q14289; Q293 cells, Pyk2 FERM NanoBiT luminescence; active compounds read low;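 active = Z-score of -3 or lower, scaled per plate to the spread of control and sample wells; inactive = z-score above -3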;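 also: negative z-score means lost luminescence so less FERM oligomerization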
Target sequence (Q14289 whole entry, looked up): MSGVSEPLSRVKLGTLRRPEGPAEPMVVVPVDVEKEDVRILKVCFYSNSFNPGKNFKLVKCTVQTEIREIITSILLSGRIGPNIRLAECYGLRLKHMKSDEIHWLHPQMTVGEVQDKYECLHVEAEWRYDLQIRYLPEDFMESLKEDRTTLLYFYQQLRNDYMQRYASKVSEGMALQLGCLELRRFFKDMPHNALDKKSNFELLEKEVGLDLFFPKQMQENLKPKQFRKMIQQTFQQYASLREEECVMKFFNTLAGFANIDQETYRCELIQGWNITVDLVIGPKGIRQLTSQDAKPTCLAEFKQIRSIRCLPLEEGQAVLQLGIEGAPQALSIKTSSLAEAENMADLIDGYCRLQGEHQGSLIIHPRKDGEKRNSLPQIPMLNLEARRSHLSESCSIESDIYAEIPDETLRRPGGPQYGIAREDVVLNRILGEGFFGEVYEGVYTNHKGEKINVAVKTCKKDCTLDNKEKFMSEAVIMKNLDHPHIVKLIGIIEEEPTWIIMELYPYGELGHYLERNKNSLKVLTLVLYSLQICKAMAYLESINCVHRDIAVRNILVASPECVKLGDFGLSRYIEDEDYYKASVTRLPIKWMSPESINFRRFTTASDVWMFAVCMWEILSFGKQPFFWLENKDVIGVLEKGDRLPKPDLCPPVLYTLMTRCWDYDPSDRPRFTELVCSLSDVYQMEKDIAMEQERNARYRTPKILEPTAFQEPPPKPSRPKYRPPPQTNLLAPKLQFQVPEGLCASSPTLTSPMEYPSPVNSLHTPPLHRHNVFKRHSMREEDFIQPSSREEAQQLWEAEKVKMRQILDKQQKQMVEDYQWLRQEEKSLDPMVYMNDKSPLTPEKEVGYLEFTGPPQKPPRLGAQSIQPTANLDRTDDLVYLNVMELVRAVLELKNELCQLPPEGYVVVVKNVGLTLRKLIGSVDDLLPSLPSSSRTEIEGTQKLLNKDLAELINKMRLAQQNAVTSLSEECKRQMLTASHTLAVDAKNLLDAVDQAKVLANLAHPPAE
H69AR growth 86K – blocks growth of human H69AR lung tumor cells; H69AR lung tumor viability, ATP luminescence, 72 h; active compounds read low; hit rate 6% among 85,000; AID 598; viability, % at 10 µM;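 active = viability at or below 40%; inactive = viability above 40%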;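 also: multidrug resistant small cell line overexpressing MRP-1 efflux transporter; 100% = mean luminescence of untreated control wells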
HUVEC prolif 384 – human endothelial cell proliferation inhibition; HUVEC proliferation, CellTiter-Glo luminescence, 72 h; active compounds read low; viability, % at 10 µM (by protocol); hit rate 1.1% among 86,000; AID 648;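 active = viability at or below 30%; inactive = viability above 30%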;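 also: 100% = median luminescence of DMSO-only cell control wells on each plate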
Lung fibro prol – blocks proliferation of human lung fibroblasts; hit rate 1.1% among 85,000; LL 47 human lung fibroblast viability, ATP luminescence; active compounds read low; viability, % at 10 µM;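 active = viability at or below 50% in the single dose screen; inactive = viability above 50%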;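 also: compound exposure lasted 72 h before the ATP readout; 100% = median luminescence of untreated cell-only wells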
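material = human LL 47 lung fibroblast cells | dosing = compounds added from tenfold dosing solution, 0.1% DMSO final | timing = overnight cell rest, 72 h compound treatment at 37 °C | measured by = CellTiter-Glo luminescence measuring cellular ATP | evaluation = % viability versus median cells-only luminescence | control set = cell-only wells, no compound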
HCT116 bCat-KO – beta-catenin-lacking colon tumor cell growth suppression; HCT116 beta-catenin knockout viability, CellTiter-Glo, 60 h; active compounds read low; viability, % at 10 µM; hit rate 1.5% among 140,000;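 active = viability at or under a set limit, the compound median less 4 SD, cut at about 6% in these data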;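 also: 0% = Hyamine 1622 control at 20 µM and 100% = untreated cell control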
PTEN del growth – suppresses growth of cells with PTEN deletion; HCT116 PTEN-null viability, CellTiter-Glo, 60 h; active compounds read low; viability, % at 10 µM; hit rate 1.2% among 140,000;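 active = viability at or below a set limit, 4 SD under the median of all tested compounds, cut at about 3.7% in these data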;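 also: PTEN knockout HCT116 line with beta catenin targeted HCT116 as companion control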
Active calls of the source: *.

What do the screens show for `O=C(Nc1ccccc1F)c1ccc(OCc2ccccc2)cc1`?
HCT116 bCat-KO: 97; PTEN del growth: 99

How did CC(=O)C1=C(C)N(Cc2ccccc2)C(=O)N[C@@H]1c1cccc(C(F)(F)F)c1 do in these assays?
HCT116 bCat-KO: 89; PTEN del growth: 89

Results for CC(=O)Oc1ccc(OC(C)=O)c(SCCCCCN2CCOCC2)c1 ?
Pyk2 oligo antag: 0.63; HCT116 bCat-KO: 48; PTEN del growth: 38

What do the screens show for `Cn1c(N)c(C(=O)CCl)c(=O)n(Cc2ccccc2)c1=O`?
HCT116 bCat-KO: 36; PTEN del growth: 36

What do the screens show for `O=C(Nc1ccc2c(c1)OCCO2)c1cc2sccc2n1Cc1ccccc1`?
Pyk2 oligo antag: -3.8*; H69AR growth 86K: 82; HUVEC prolif 384: 91; Lung fibro prol: 98; HCT116 bCat-KO: 42; PTEN del growth: 39

What do the screens show for `O=C(NCC1CCN(c2ccc(S(=O)(=O)N3CCOCC3)cc2)CC1)c1ccc(Cl)cc1`?
Pyk2 oligo antag: 0.35; H69AR growth 86K: 35*; HUVEC prolif 384: 88; Lung fibro prol: 86; HCT116 bCat-KO: 62; PTEN del growth: 57

Results for Cc1ccccc1NCC(=O)N/N=C/C(Br)=C/c1ccccc1 ?
Pyk2 oligo antag: -0.45; H69AR growth 86K: 11*; HUVEC prolif 384: 30; Lung fibro prol: 71; HCT116 bCat-KO: 55; PTEN del growth: 43

How did COc1ccc2cc(CCN3C(=O)c4ccccc4C3=O)c(=O)[nH]c2c1 do in these assays?
HCT116 bCat-KO: 100; PTEN del growth: 100

Results for Cc1nc(NC2=NCN(CCc3ccccc3)CN2)nc2ccccc12 ?
H69AR growth 86K: 65; HUVEC prolif 384: 87; Lung fibro prol: 84

What do the screens show for `CC(C)NS(=O)(=O)c1ccc2c(c1)NCC2`?
HCT116 bCat-KO: 95; PTEN del growth: 99

How did NC(N)=N/N=C/c1ccc(OCc2ccccc2Cl)cc1 do in these assays?
Pyk2 oligo antag: 0.1; HCT116 bCat-KO: 0.9*; PTEN del growth: 0.9*

How did Cc1ccc(-c2nnn(CC(=O)N(CC(=O)NC3CCCC3)c3cnc4ccccc4c3)n2)o1 do in these assays?
Pyk2 oligo antag: 0.16; H69AR growth 86K: 76; HUVEC prolif 384: 98; Lung fibro prol: 100; HCT116 bCat-KO: 90; PTEN del growth: 90

Results for CCOc1cc(N2CCCC2)ccc1[N+](=O)[O-] ?
HCT116 bCat-KO: 87; PTEN del growth: 94

How did c1ccc(Nc2nc(N3CCCCC3)nc(N3CCCCC3)n2)cc1 do in these assays?
Pyk2 oligo antag: -0.27; H69AR growth 86K: 91; HUVEC prolif 384: 87; Lung fibro prol: 92; HCT116 bCat-KO: 81; PTEN del growth: 86

Results for CCC(C)NC(=S)NNC(=O)c1ccc(C(C)(C)C)cc1 (stereo unspecified) ?
Pyk2 oligo antag: 2.9; HCT116 bCat-KO: 94; PTEN del growth: 93

What do the screens show for `c1ccc(Cn2nnc3c(N4CCCCCC4)ncnc32)cc1`?
H69AR growth 86K: 66; HUVEC prolif 384: 80; Lung fibro prol: 77; HCT116 bCat-KO: 36; PTEN del growth: 33

What do the screens show for `CC(C)CC(=O)OC1C(N2CCOCC2)c2c(ccc(/C=C/C(=O)N3CCOCC3)c2O)OC1(C)C` (stereo unspecified)?
Pyk2 oligo antag: 0.4; HCT116 bCat-KO: 95; PTEN del growth: 85

What do the screens show for `CN(C)c1ccc(/C=C/C(=O)c2ccccc2)cc1[N+](=O)[O-]`?
HCT116 bCat-KO: 1.8*; PTEN del growth: 1.4*

How did Cc1ccc(C2=Nc3ccccc3NC(C)(c3ccc(C)o3)C2)o1 (stereo unspecified) do in these assays?
Pyk2 oligo antag: -1.7; H69AR growth 86K: 38*; HUVEC prolif 384: 85; Lung fibro prol: 86; HCT116 bCat-KO: 75; PTEN del growth: 88

Results for O=C1[C@@H]2Cc3c([nH]c4ccccc34)[C@@H](c3ccccc3)N2C(=O)[C@@H]2Cc3c([nH]c4ccccc34)[C@@H](c3ccccc3)N12 ?
HCT116 bCat-KO: 1.4*; PTEN del growth: 1.5*

What do the screens show for `O=c1c(Cl)c(Cl)cnn1-c1ccccc1`?
HCT116 bCat-KO: 0.9*; PTEN del growth: 0.9*

How did S=C(c1cn(Cc2ccc(Br)cc2)c2ccccc12)N1CCOCC1 do in these assays?
HCT116 bCat-KO: 46; PTEN del growth: 57

What do the screens show for `CC(Sc1nc(-c2ccc(F)cc2)cs1)C(=O)Nc1ccc(Cl)cn1` (stereo unspecified)?
HCT116 bCat-KO: 83; PTEN del growth: 80

How did Cn1c(=O)c2c(nc(NCc3ccc4c(c3)OCO4)n2Cc2ccccc2Cl)n(C)c1=O do in these assays?
Pyk2 oligo antag: -0.91; H69AR growth 86K: 38*; HUVEC prolif 384: 65; Lung fibro prol: 89; HCT116 bCat-KO: 81; PTEN del growth: 93

What do the screens show for `Cn1nc(CC(=O)NCc2cccc3ccccc23)c2ccccc2c1=O`?
Pyk2 oligo antag: 0.63; H69AR growth 86K: 34*; HUVEC prolif 384: 99; Lung fibro prol: 97; HCT116 bCat-KO: 58; PTEN del growth: 62

Results for COc1ccc(-c2nc3ccccc3c(=O)n2NC(=O)c2cccnc2Cl)cc1OC ?
HCT116 bCat-KO: 95; PTEN del growth: 100

Results for CCOc1ccccc1-n1c(SCC(=O)Nc2ccc(CC)cc2)nc2n[nH]c(C)c2c1=N ?
HCT116 bCat-KO: 5.0*; PTEN del growth: 3.7*

Results for CCNc1nc(ON=C(C)C)nc(N(C)C)n1 ?
Pyk2 oligo antag: 0.55; HCT116 bCat-KO: 99; PTEN del growth: 99

Results for COc1cccc(C2C3=C(N=c4s/c(=C\c5ccc(O)cc5)c(=O)n42)c2ccccc2CC3)c1OC (stereo unspecified) ?
HCT116 bCat-KO: 81; PTEN del growth: 84

How did CCOC(=O)c1ccc(Nc2nnc(C(C)(C)C)c(=O)[nH]2)cc1 do in these assays?
Pyk2 oligo antag: -2.9; H69AR growth 86K: 2.6*; HUVEC prolif 384: 55; Lung fibro prol: 69; HCT116 bCat-KO: 50; PTEN del growth: 44

How did COCCn1c(COc2cccc(OC)c2)nnc1SCC(=O)N1CCOCC1 do in these assays?
Pyk2 oligo antag: 0.23; H69AR growth 86K: 83; HUVEC prolif 384: 96; Lung fibro prol: 101; HCT116 bCat-KO: 77; PTEN del growth: 87

How did Oc1ccccc1N=Cc1ccc[nH]1 do in these assays?
Pyk2 oligo antag: -0.06; H69AR growth 86K: 35*; HUVEC prolif 384: 101; Lung fibro prol: 111; HCT116 bCat-KO: 92; PTEN del growth: 100

Screening data (PubChem BioAssay)
